Our source for the inhibition, Activity and Ratio values is ChEMBL document CHEMBL1152455, “Ribosome protection prevents azithromycin-mediated quorum-sensing modulation and stationary-phase killing of Pseudomonas aeruginosa” (2007).

Assay [1] deals with Pseudomonas aeruginosa. In words: Inhibition of rhamnolipid production in Pseudomonas aeruginosa PT1300 harboring vector pEX1.8 up to 50 ug/ml incubated for 24 hrs at 37 degC further 24 hrs at 25 degC. It is filed as functional, organism-based. In outline: (§1)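 SW plates (M9 with 0.1% glutamate replacing NH4Cl, 0.2% glucose, 1 mM MgSO4) carried an azithromycin gradient of 0–50 μg/ml. Three-μl droplets of about 10^6 CFU were spotted at equal spacing. Plates were incubated 24 h at 37°C, then 24 h at 25°C.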

Assay [2] relates to Pseudomonas aeruginosa. In words: Inhibition of rhamnolipid production in azithromycin-hypersusceptible Pseudomonas aeruginosa 11B harboring mexX deletion mutant incubated for 24 hrs at 37 degC further 24 hrs at 25 degC. It is filed as functional, organism-based. The method in brief: as §1
Assay [3] concerns Pseudomonas aeruginosa. In words: Inhibition of rhamnolipid production in Pseudomonas aeruginosa 12B overexpressing mexXY incubated for 24 hrs at 37 degC further 24 hrs at 25 degC. It is filed as functional, organism-based. In outline: as §1
Assay [4] deals with Pseudomonas aeruginosa. Nature of the assay: Inhibition of elastase production in Pseudomonas aeruginosa PT1300 harboring vector pEX1.8 after 18 hrs by elastin Congo red assay. It is filed as functional, organism-based. The method in brief:
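Cultures grew 7 h in Pseudomonas broth. Supernatant was mixed with excess elastin Congo red (4 mg/ml) in 0.1 M Tris pH 7.4, 1 mM CaCl2 and held 18 h at 37°C. After centrifugation, A495 was read and expressed as OD495/OD600 of the culture. Values are means ± standard deviations of five independent experiments.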

In assay [5] the test system is Pseudomonas aeruginosa. In words: Inhibition of swarming motility of Pseudomonas aeruginosa PT1300 harboring vector pEX1.8 at 2 ug/ml after 18 hrs. It is filed as functional, organism-based. The method in brief: (§2)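 Swarm plates were 0.5% agar M9 with 0.2% glucose, 1 mM MgSO4 and 0.05% glutamate as nitrogen source, containing azithromycin. Three μl of overnight LB culture was spotted, and plates were read after 18 h at 37°C.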

Assay [6] concerns Pseudomonas aeruginosa. In words: Inhibition of swarming motility of Pseudomonas aeruginosa PT1308 expressing Clostridium perfringens 23S rRNA methylase ErmBP at 2 ug/ml after 18 hrs. It is filed as functional, organism-based. The method in brief:
as §2

In assay [7] the test system is Pseudomonas aeruginosa. Nature of the assay: Bactericidal activity against stationary-phase Pseudomonas aeruginosa PT1300 culture harboring vector pEX1.8 after 20 to 22 hrs by plating serial dilution method. It is filed as functional, organism-based. In outline: (§3)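 Overnight LB cultures (with carbenicillin 100 μg/ml or gentamicin 15 μg/ml for plasmid strains) were diluted to OD600 0.05 in antibiotic-free LB and grown at 37°C to stationary phase. Azithromycin was added to 2-ml aliquots at similar cell densities, and incubation continued 20–22 h at 37°C. Viable counts came from serial dilutions plated on LB agar.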

In assay [8] the test system is Pseudomonas aeruginosa. Nature of the assay: Bactericidal activity against stationary-phase Pseudomonas aeruginosa PT1308 culture expressing Clostridium perfringens 23S rRNA methylase ErmBP assessed as effect on cell viability at 1 to 16 ug/ml after 22 hrs by plating serial dilution method. It is filed as functional, organism-based. The method in brief:
as §3

Assay [9] relates to Pseudomonas aeruginosa. Nature of the assay: Bactericidal activity against stationary-phase Pseudomonas aeruginosa PT1300 culture harboring vector pEX1.8 at 1 to 16 ug/ml after 22 hrs by plating serial dilution method in presence of 1 mM Mg2+. It is filed as functional, organism-based. The method in brief:
(§4)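 Stationary-phase LB cultures of PT1300 or PT1308 received azithromycin plus 1 mM MgSO4, then 22 h at 37°C. Viable counts came from serial dilutions plated on LB agar. Values are means ± standard deviations of three independent experiments.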

Assay [10] deals with Pseudomonas aeruginosa. Nature of the assay: Bactericidal activity against stationary-phase Pseudomonas aeruginosa PT1308 culture expressing Clostridium perfringens 23S rRNA methylase ErmBP at 1 to 16 ug/ml after 22 hrs by plating serial dilution method in presence of 1 mM Mg2+. It is filed as functional, organism-based. The method in brief:
as §4

Assay [11] relates to Pseudomonas aeruginosa. In words: Bactericidal activity against Pseudomonas aeruginosa PT1323 harboring rhlAB-encoding pAKRHL at 2 to 18 ug/ml after 22 hrs by plating serial dilution method. It is filed as functional. The method in brief: as §3
The test system of assay [12] is Pseudomonas aeruginosa. Nature of the assay: Bactericidal activity against Pseudomonas aeruginosa PT1332 rhlA mutant harboring vector pAK1900 at 2 to 18 ug/ml after 22 hrs by plating serial dilution method. It is filed as functional. In outline:
as §3

Assay [13] concerns Pseudomonas aeruginosa. In words: Inhibition of rhamnolipid production in Pseudomonas aeruginosa PT1323 harboring pAKRHL expressing rhlAB gene up to 50 ug/ml incubated for 24 hrs at 37 deg C further 24 hrs at 25 deg C. It is filed as functional, organism-based. The method in brief:
as §1

For assay [14], the system named is Pseudomonas aeruginosa. Nature of the assay: Antimicrobial activity against exponential-phase Pseudomonas aeruginosa PT1323 cultures harboring mutation in bacterial rhlA protein and expressing rhamnosyltransferase rhlAB gene at 1 mg/ml after 18 hrs by susceptibility assay. It is filed as functional, organism-based. The method in brief:
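LB agar plates with an azithromycin gradient (maximal 1 mg/ml) were streaked with each strain. Plates were read after 18 h at 37°C.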

Assay [15] in a line: Ratio of bactericidal activity against Pseudomonas aeruginosa PT712 harboring mutation in bacterial rhlA protein to bactericidal activity against wild type Pseudomonas aeruginosa PAO1 PT5. It is filed as functional. In outline:
as §3

Structures are written as SMILES. The source made the active and inactive calls. The calls are words filed in the database; no cut-off is given here.

For the compound `CC[C@H]1OC(=O)[C@H](C)[C@@H](O[C@H]2C[C@@](C)(OC)[C@@H](O)[C@H](C)O2)[C@H](C)[C@@H](O[C@@H]2O[C@H](C)C[C@H](N(C)C)[C@H]2O)[C@](C)(O)C[C@@H](C)CN(C)[C@H](C)[C@@H](O)[C@]1(C)O` [AZITHROMYCIN], the inhibition entry in the assay on Pseudomonas aeruginosa [1], in the assay on Pseudomonas aeruginosa [2] and in the assay on Pseudomonas aeruginosa [5] was “Active” in each case. Further, the inhibition result with Pseudomonas aeruginosa [3], in the assay with Pseudomonas aeruginosa [6] and in the assay with Pseudomonas aeruginosa [13] was “inactive” each time. The inhibition result in the assay on Pseudomonas aeruginosa [4] was “Dose-dependent effect”. Further, the Activity entry is “Dose-dependent effect” with Pseudomonas aeruginosa [7], 4 with Pseudomonas aeruginosa [11] and 1 with Pseudomonas aeruginosa [12]. In addition, the outcome in the assay on Pseudomonas aeruginosa [8], in the assay with Pseudomonas aeruginosa [9], with Pseudomonas aeruginosa [10] and in the assay on Pseudomonas aeruginosa [14] was inactive. The Ratio in assay [15] was determined as 1000.
